Laboratory results published in ChEMBL document CHEMBL1687785, “ampG gene of Pseudomonas aeruginosa and its role in β-lactamase expression” (2010).

Tests used:
Assay type in all cases: functional
Pseudomonas aeruginosa [1] = assay: Antimicrobial activity against ampG deficient Pseudomonas aeruginosa PAK harboring pUCP24 conferring resistance to gentamycin after 16 to 20 hrs by broth microdilution method
In short: (§1)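 CLSI broth microdilution in Mueller-Hinton broth, serial 2-fold antibiotic dilutions. Inoculum about 10^4 cells per well, taken from starter cultures grown to OD600 0.5. MIC was the lowest antibiotic concentration preventing growth after 16 to 20 h at 37°C. Each MIC was determined in triplicate.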

Pseudomonas aeruginosa [2] = assay: Antimicrobial activity against ampGh1 deficient Pseudomonas aeruginosa PAK after 16 to 20 hrs by broth microdilution method in presence of 120 uM carbonyl cyanide m-chlorophenyl-hydrazone
In short: (§2)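 CLSI broth microdilution in Mueller-Hinton broth with serial antibiotic dilutions. CCCP was added from a 10 mM DMSO stock to 120 μM final, then the bacterial culture was added as inoculum (about 10^4 cells from OD600 0.5 starter cultures). MIC was the lowest concentration preventing growth after 16 to 20 h at 37°C, run in triplicate.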

Pseudomonas aeruginosa [3] = assay: Antimicrobial activity against ampD, ampDh2, ampDh3 and ampGh1 deficient Pseudomonas aeruginosa PAO1 after 16 to 20 hrs by broth microdilution method in presence of 120 uM carbonyl cyanide m-chlorophenyl-hydrazone; in short: as §2
Pseudomonas aeruginosa [4] = assay: Antimicrobial activity against ampG deficient Pseudomonas aeruginosa PAK after 16 to 20 hrs by broth microdilution method in presence of 120 uM carbonyl cyanide m-chlorophenyl-hydrazone; in short: as §2
Pseudomonas aeruginosa [5] = assay: Antimicrobial activity against ampD, ampDh2, ampDh3 and ampG deficient Pseudomonas aeruginosa PAO1 after 16 to 20 hrs by broth microdilution method; in short: as §1
Pseudomonas aeruginosa [6] = assay: Antimicrobial activity against Pseudomonas aeruginosa isolate 15 obtained from cystic fibrosis patients after 16 to 20 hrs by broth microdilution method
In short: (§3)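 CLSI broth microdilution: 2-fold serial antibiotic dilutions in Mueller-Hinton broth, inoculated with about 10^4 cells per 100 μl from starter cultures grown to OD600 0.5. MIC is the lowest concentration preventing growth after 16-20 h at 37°C. Triplicate.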

Pseudomonas aeruginosa [7] = assay: Antimicrobial activity against ampD, ampDh2, ampDh3 and ampG deficient Pseudomonas aeruginosa PAO1 harboring pZY0901 conferring resistance to gentamycin after 16 to 20 hrs by broth microdilution method in presence of 120 uM carbonyl cyanide m-chlorophenyl-hydrazone; in short: as §2
Pseudomonas aeruginosa [8] = assay: Antimicrobial activity against ampG, ampGh1 deficient Pseudomonas aeruginosa PAK after 16 to 20 hrs by broth microdilution method; in short: as §1
Pseudomonas aeruginosa [9] = assay: Antimicrobial activity against Pseudomonas aeruginosa isolate 13 obtained from cystic fibrosis patients after 16 to 20 hrs by broth microdilution method; in short: as §3
Pseudomonas aeruginosa [10] = assay: Antimicrobial activity against ampG deficient Pseudomonas aeruginosa PAO1 after 16 to 20 hrs by broth microdilution method in presence of 120 uM carbonyl cyanide m-chlorophenyl-hydrazone; in short: as §2
Pseudomonas aeruginosa [11] = assay: Antimicrobial activity against Pseudomonas aeruginosa isolate 2 obtained from cystic fibrosis patients after 16 to 20 hrs by broth microdilution method; in short: as §1
Pseudomonas aeruginosa [12] = assay: Antimicrobial activity against ampG deficient Pseudomonas aeruginosa PAK after 16 to 20 hrs by broth microdilution method; in short: as §1
Pseudomonas aeruginosa [13] = assay: Antimicrobial activity against Pseudomonas aeruginosa isolate 1 obtained from cystic fibrosis patients after 16 to 20 hrs by broth microdilution method in presence of 120 uM carbonyl cyanide m-chlorophenyl-hydrazone
In short: (§4)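 CLSI broth microdilution in Mueller-Hinton broth with CCCP added from a 10 mM DMSO stock to 120 μM final, alongside 2-fold serial antibiotic dilutions. Inoculum from starter cultures grown to OD600 0.5. MIC is the lowest concentration preventing growth after 16-20 h at 37°C. Triplicate.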

Pseudomonas aeruginosa [14] = assay: Antimicrobial activity against ampGh1 deficient Pseudomonas aeruginosa PAO1 after 16 to 20 hrs by broth microdilution method; in short: as §1
Pseudomonas aeruginosa [15] = assay: Antimicrobial activity against Pseudomonas aeruginosa isolate 14 obtained from cystic fibrosis patients after 16 to 20 hrs by broth microdilution method in presence of 120 uM carbonyl cyanide m-chlorophenyl-hydrazone; in short: as §4
Escherichia coli = assay: Antimicrobial activity against kanamycin resistant Escherichia coli SNO301-1 harboring pEC1C carrying ampC, ampR from Enterobacter cloacae after 16 to 20 hrs by broth microdilution method
In short: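 CLSI broth microdilution: serial 2-fold β-lactam dilutions in Mueller-Hinton broth, inoculum about 10^4 cells from starter cultures at OD600 0.5; MIC read as lowest concentration preventing growth after 16 to 20 h at 37°C; triplicate determinations.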

Pseudomonas aeruginosa [16] = assay: Antimicrobial activity against ampD, ampDh2, ampDh3 and ampG deficient Pseudomonas aeruginosa PAO1 harboring pUCP24 conferring resistance to gentamycin after 16 to 20 hrs by broth microdilution method in presence of 120 uM carbonyl cyanide m-chlorophenyl-hydrazone; in short: as §2
Pseudomonas aeruginosa [17] = assay: Antimicrobial activity against ampG deficient Pseudomonas aeruginosa PAO1 harboring pUCP24 conferring resistance to gentamycin after 16 to 20 hrs by broth microdilution method in presence of 120 uM carbonyl cyanide m-chlorophenyl-hydrazone; in short: as §2
Pseudomonas aeruginosa [18] = assay: Antimicrobial activity against ampD, ampDh2, ampDh3 and ampG deficient Pseudomonas aeruginosa PAO1 after 16 to 20 hrs by broth microdilution method in presence of 120 uM carbonyl cyanide m-chlorophenyl-hydrazone; in short: as §2
Pseudomonas aeruginosa [19] = assay: Antimicrobial activity against ampG, ampGh1 deficient Pseudomonas aeruginosa PAO1 after 16 to 20 hrs by broth microdilution method; in short: as §1
Pseudomonas aeruginosa [20] = assay: Antimicrobial activity against ampD, ampDh2, ampDh3 deficient Pseudomonas aeruginosa PAO1 after 16 to 20 hrs by broth microdilution method in presence of 120 uM carbonyl cyanide m-chlorophenyl-hydrazone; in short: as §2
Pseudomonas aeruginosa [21] = assay: Antimicrobial activity against Pseudomonas aeruginosa isolate 18 obtained from cystic fibrosis patients after 16 to 20 hrs by broth microdilution method in presence of 120 uM carbonyl cyanide m-chlorophenyl-hydrazone; in short: as §2
Pseudomonas aeruginosa [22] = assay: Antimicrobial activity against Pseudomonas aeruginosa isolate 12 obtained from cystic fibrosis patients after 16 to 20 hrs by broth microdilution method; in short: as §3
Pseudomonas aeruginosa [23] = assay: Antimicrobial activity against ampGh1 deficient Pseudomonas aeruginosa PAO1 after 16 to 20 hrs by broth microdilution method in presence of 120 uM carbonyl cyanide m-chlorophenyl-hydrazone
In short: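 Serial 2-fold dilutions of β-lactam in Mueller-Hinton broth with CCCP added from a 10 mM DMSO stock to 120 μM final; inoculum about 10^4 cells from cultures grown to OD600 0.5; MIC taken as lowest concentration preventing growth after 16 to 20 h at 37°C; triplicate.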

Pseudomonas aeruginosa [24] = assay: Antimicrobial activity against Pseudomonas aeruginosa isolate 13 obtained from cystic fibrosis patients after 16 to 20 hrs by broth microdilution method in presence of 120 uM carbonyl cyanide m-chlorophenyl-hydrazone; in short: as §4
Pseudomonas aeruginosa [25] = assay: Antimicrobial activity against Pseudomonas aeruginosa PAK after 16 to 20 hrs by broth microdilution method; in short: as §3
Pseudomonas aeruginosa [26] = assay: Antimicrobial activity against Pseudomonas aeruginosa isolate 10 obtained from cystic fibrosis patients after 16 to 20 hrs by broth microdilution method in presence of 120 uM carbonyl cyanide m-chlorophenyl-hydrazone; in short: as §4
Pseudomonas aeruginosa [27] = assay: Antimicrobial activity against Pseudomonas aeruginosa isolate 18 obtained from cystic fibrosis patients after 16 to 20 hrs by broth microdilution method; in short: as §1
Pseudomonas aeruginosa [28] = assay: Antimicrobial activity against Pseudomonas aeruginosa PAK after 16 to 20 hrs by broth microdilution method in presence of 120 uM carbonyl cyanide m-chlorophenyl-hydrazone; in short: as §4
Pseudomonas aeruginosa [29] = assay: Antimicrobial activity against Pseudomonas aeruginosa isolate 11 obtained from cystic fibrosis patients after 16 to 20 hrs by broth microdilution method in presence of 120 uM carbonyl cyanide m-chlorophenyl-hydrazone; in short: as §4

Measured: MIC

CC1(C)S[C@@H]2[C@H](NC(=O)[C@H](N)c3ccccc3)C(=O)N2[C@H]1C(=O)O [AMPICILLIN]
16 µg/mL: Pseudomonas aeruginosa [5] | Pseudomonas aeruginosa [16] | Pseudomonas aeruginosa [18]
256 µg/mL: Pseudomonas aeruginosa [2] | Pseudomonas aeruginosa [11] | Pseudomonas aeruginosa [14] | Pseudomonas aeruginosa [21] | Pseudomonas aeruginosa [23] | Pseudomonas aeruginosa [27] | Pseudomonas aeruginosa [28]
64 µg/mL: Pseudomonas aeruginosa [3] | Pseudomonas aeruginosa [20]
512 µg/mL: Pseudomonas aeruginosa [13] | Pseudomonas aeruginosa [25]
1020 µg/mL: Escherichia coli
> 1020 µg/mL: Pseudomonas aeruginosa [6] | Pseudomonas aeruginosa [9] | Pseudomonas aeruginosa [22]
8 µg/mL: Pseudomonas aeruginosa [15] | Pseudomonas aeruginosa [24] | Pseudomonas aeruginosa [26] | Pseudomonas aeruginosa [29]
32 µg/mL: all other assays above
